Bioassay records deposited in PubChem by several laboratories.
The list is not random: actives were taken first. Their share in the collection is about 3.1%.
NS3 helicase inh = blocks Hepatitis C virus NS3 helicase unwinding | NS3 helicase DNA unwinding, Cy5 molecular beacon fluorescence | inhibition, % at 10.9 µM | hit rate 0.56% among 290,000;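 active means inhibition above the mean of all tested compounds plus 3 SD, set per campaign, cut at about 35% in these data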;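 further: 0% = DMSO wells and 100% = thioflavine S control wells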
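System: Hepatitis C virus NS3 helicase domain fragment enzyme | Reagent: Annealed dual-labelled DNA beacon duplex, ATP-started | Compound dosing: 10.9 µM single point, 0.8% DMSO | Incubation: 1 h reaction at 25 °C, ATP-initiated | Technique: Cy5 fluorescence | Evaluation: Percent inhibition from t60/t0 fluorescence ratio | Benchmarks: Low DMSO, high thioflavine S at 110 µM | Replication: Singlicate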
core dimer inh = HCV core protein dimerization inhibition. TR-FRET GST/Flag-core106 dimerization, 1536-well. inhibition, % at 5 µM. hit rate 0.33% among 300,000. AID 1899;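 active means inhibition above the mean of all tested compounds plus 3 SD, set per screening campaign, cut at about 45% in these data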
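Assay system – GST-tagged and Flag-tagged HCV core protein residues 1-106 · Quantity – core106 proteins, GST 13.5 nM and Flag 17 nM · Benchmarks – unlabelled core106 and no-GST-core106 wells · Read-out basis – percent inhibition of core106 dimerization signal · Detection – time-resolved FRET, ex 340 nm, em 617 and 671 nm · Schedule – 4 h at 22.5 °C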
IMP-1 inh-1 = inhibitors of Pseudomonas aeruginosa IMP-1 metallo-beta-lactamase | purified IMP-1, nitrocefin hydrolysis, epi-absorbance fluorescence | inhibition, % at 5.6 µM | hit rate 0.45% among 290,000;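 active means inhibition above the mean plus 3 SD of all compounds in the same screening run, cut at about 4.5% in these data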;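 further: 0% = IMP-1 with DMSO and 100% = DMSO wells lacking enzyme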
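Test system: recombinant IMP-1 enzyme, purified / Medium: HEPES buffer pH 7.1 with ZnSO4 and Brij 35 / Doses: single dose, 5.6 µM / Times: 25 °C, 15 min preincubation, 25 min reaction / Detection: Epi-absorbance via hydrolysed-nitrocefin quenching of white-plate fluorescence, 480/530 nm, EDTA stop / Evaluation: percent inhibition from optical density relative to buffer-blank wells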
UBC9 SUMO inh = inhibitors of human SUMOylation (UBC9); P63279; HTRF SUMOylation assay, SAE1/SAE2 + UBC9, in vitro; inhibition, % at 35 µM; hit rate 0.36% among 290,000; in the data active means inhibition above about 50%, passing the limit was not always enough
Target sequence (P63279 whole entry, looked up): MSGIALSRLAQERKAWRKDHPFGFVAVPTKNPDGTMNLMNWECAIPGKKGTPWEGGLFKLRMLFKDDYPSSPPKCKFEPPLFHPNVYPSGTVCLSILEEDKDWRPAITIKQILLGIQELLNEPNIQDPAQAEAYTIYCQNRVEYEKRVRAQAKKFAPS
PHOSPHO1 inh = blocks human PHOSPHO1 phosphatase activity; Q8TCT1; recombinant PHOSPHO1, absorbance phosphatase assay; inhibition, % at 13.3 µM; hit rate 1.1% among 290,000; AID 1565; in the data active means inhibition above about 60%
VIM-2 inhibitor = blocks Pseudomonas aeruginosa VIM-2 metallo-beta-lactamase; purified VIM-2, nitrocefin hydrolysis, epi-absorbance fluorescence; inhibition, % at 5.6 µM; hit rate 0.89% among 290,000;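 active means inhibition above the mean of all tested compounds plus 3 SD, cutoff set per screening run, cut at about 7.5% in these data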;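 further: red hydrolysis product quenches plate fluorescence so inhibitors raise well fluorescence; 0% = enzyme with DMSO and 100% = DMSO without enzyme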
IMP-1 inh-2 = selectivity counter-screen for VIM-2 inhibitors: IMP-1 metallo-beta-lactamase inhibitors; shares compounds with VIM-2 inhibitor; purified IMP-1, nitrocefin hydrolysis, epi-absorbance fluorescence; inhibition, % at 5.6 µM; 1,300 tested, under 10 active; call rule not given here;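 further: 0% = enzyme with vehicle and 100% = vehicle without enzyme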
VIM-2 FRET ctr = counter-screen for VIM-2 inhibitors: epi-absorbance artifacts via FRET; hit rate 23% among 1,300; inhibition, % at 5.6 µM; AID 1857; purified VIM-2, CCF2 FRET substrate hydrolysis; shares compounds with VIM-2 inhibitor;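 active means inhibition above the mean of all tested compounds plus 3 SD, cut at about 19% in these data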;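 further: 0% = VIM-2 plus DMSO and 100% = no enzyme wells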
TEM-1 counter = TEM-1 inhibition, counter-screen for VIM-2 inhibitors; shares compounds with VIM-2 inhibitor; Purified TEM-1, nitrocefin hydrolysis, epi-absorbance fluorescence; inhibition, % at 5.6 µM; hit rate 3% among 1,300; AID 1866;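 active means inhibition above that campaign's mean inhibition plus 3 SD, cut at about 0.46% in these data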;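 further: 0% = TEM-1 with DMSO and 100% = TEM-1 with 100 µM potassium clavulanate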
Target sequence (P62593 whole entry, looked up): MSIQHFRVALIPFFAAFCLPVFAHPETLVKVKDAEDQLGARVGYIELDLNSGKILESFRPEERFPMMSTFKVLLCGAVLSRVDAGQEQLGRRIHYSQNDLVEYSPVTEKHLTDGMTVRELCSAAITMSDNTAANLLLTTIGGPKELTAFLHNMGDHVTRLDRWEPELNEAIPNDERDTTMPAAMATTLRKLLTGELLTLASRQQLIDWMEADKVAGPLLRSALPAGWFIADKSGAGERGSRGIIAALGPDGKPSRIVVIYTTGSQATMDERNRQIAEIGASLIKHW
VIM-2 confirm 2 = confirmation of P. aeruginosa VIM-2 metallo-beta-lactamase inhibitors; inhibition, % at 5.6 µM; AID 2187; shares compounds with VIM-2 inhibitor; purified VIM-2, nitrocefin hydrolysis, epi-absorbance; hit rate 96% among 1,300;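 active means inhibition of the VIM-2 beta-lactamase enzyme above about 11% from the earlier first-round screen, limit read from the data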;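 further: 0% = VIM-2 with DMSO and 100% = buffer wells without enzyme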
The depositor's hits bear a star; · = not tested or not shown.

SMILES | NS3 helicase inh | core dimer inh | IMP-1 inh-1 | UBC9 SUMO inh | PHOSPHO1 inh | VIM-2 inhibitor | IMP-1 inh-2 | VIM-2 FRET ctr | TEM-1 counter | VIM-2 confirm 2
COc1ccc2c(=O)cc(-c3cccnc3)oc2c1OC | -0.2 | -3.8 | -1.3 | 15.0 | 19.9 | -0.9 | · | · | · | ·
CCN1CCN(CCNC(=O)c2cc(Cl)c(NC(=O)C3=C(C)OCCS3)cc2OC)CC1 | -14.3 | -4.7 | -3.3 | 4.3 | 27.9 | 23.8* | -2.5 | 3.8 | -9.6 | 33.1*
O=C(O)COc1ccccc1/C=N/n1c(C2CCCCC2)n[nH]c1=S | -7.3 | · | -3.9 | 6.1 | -67.8 | 27.5* | -3.0 | 53.1* | -7.8 | 39.7*
Cc1c(OCC(=O)NCC(O)c2ccccc2)ccc2c3c(c(=O)oc12)CCC3 (stereo unspecified) | 2.9 | 5.4 | -0.4 | -12.0 | 42.2 | 20.0* | -2.6 | -4.4 | -9.4 | 28.1*
Cn1c(=O)[nH]c(=O)c2c1nc(NCCCn1ccnc1)n2CCOc1ccccc1 | -8.0 | 1.4 | 0.3 | 14.6 | 8.7 | 20.6* | -3.0 | -5.0 | -5.5 | 33.4*
Cc1cc(C)n(-c2nc(NCc3cccnc3)c3c4c(sc3n2)COC(C)(C)C4)n1 | -2.0 | 4.7 | -1.8 | 28.1 | 26.3 | 47.5* | -2.8 | -17.4 | 0.1 | 64.1*
CC(=C/c1ccccc1)/C=N/n1c(-c2ccncc2)n[nH]c1=S | -10.1 | 3.2 | 0.7 | 7.7 | 56.2 | 16.0* | -3.7 | 47.9* | -8.8 | 28.1*
O=C(Nc1cccn(Cc2ccc(F)cc2)c1=O)NC1CCCCC1 | -2.0 | 1.0 | -1.4 | 4.7 | 5.4 | -2.5 | · | · | · | ·
CC(=O)c1cccc(Nc2nc3ccccc3n3cnnc23)c1 | -19.0 | 9.9 | -2.8 | 26.7 | 11.4 | 13.5* | -1.8 | -3.5 | -3.3 | 25.5*
CC(NC(=O)c1ccc(OC2CCN(Cc3ccccn3)CC2)cc1)c1nccs1 (stereo unspecified) | -1.1 | -3.1 | -5.1 | -5.7 | 22.6 | -2.5 | · | · | · | ·
CCCCN(CC)CCNC(=O)c1cc2c(=O)n(C)c3ccccc3c2s1 | -9.6 | 0.0 | 1.1 | 8.0 | 23.3 | 20.8* | -1.9 | 11.0 | -6.5 | 27.1*
CC(=O)N/N=C/c1cc(C(C)C)cc(/C=N/NC(C)=O)c1O | -9.9 | -3.1 | 0.3 | 31.4 | 44.9 | 34.0* | -0.5 | 12.4 | -2.4 | 47.5*
CC(NC(=O)C(=O)N/N=C\c1cccc([N+](=O)[O-])c1)c1ccccc1 (stereo unspecified) | 9.9 | -2.5 | -4.1 | 18.4 | 32.8 | -3.4 | · | · | · | ·
Cc1cc(N2C(=O)CC(N3CCN(c4ccc(C(=O)c5cccs5)cc4)CC3)C2=O)no1 (stereo unspecified) | 3.4 | 20.2 | -1.9 | 6.9 | 9.7 | 13.2* | -4.5 | 0.1 | -7.4 | 3.2
CCCn1c2ccc(C)cc2c2nnc(SCCN3CCCCC3)nc21 | -17.1 | · | -0.5 | -6.9 | 5.3 | 22.1* | -3.1 | -8.4 | -5.6 | 21.4*
S=c1[nH]nc(-c2ccccc2)n1CC1CCCO1 (stereo unspecified) | -15.2 | -10.2 | -6.9 | 14.3 | -12.2 | 29.7* | -3.0 | 47.9* | -6.5 | 31.9*
CCc1cc(=O)oc2c(C)c(OCC(=O)N3CCC[C@@H]3C(=O)O)ccc12 | 12.2 | 2.4 | -2.1 | 17.6 | 23.4 | 22.8* | -3.0 | 38.7* | -6.7 | 29.1*
COc1ccc(S(=O)(=O)NCc2csc(-c3cccnc3)n2)cc1 | -3.1 | 0.9 | -2.2 | -8.1 | 2.0 | -1.8 | · | · | · | ·
CCCCCc1nnc(NC(=O)c2ccc(N3CCCC3=O)cc2)s1 | · | 0.6 | · | · | · | · | · | · | · | ·
CCn1nc(C)c(CN2CCCC(CNS(=O)(=O)c3ccc(OC)cc3)C2)c1C (stereo unspecified) | 5.2 | -11.6 | -1.6 | 2.5 | 18.5 | -2.3 | · | · | · | ·
Cc1ccc(N2C(=O)[C@@H]3[C@H](C2=O)[C@H]2C=CC=NN2[C@@H]3C(=O)Nc2ccccc2)cc1 | 16.1 | 10.1 | -4.2 | 4.2 | -0.3 | -4.0 | · | · | · | ·
